Active and inactive are the calls of the source. No cut-off for these calls is given here.
How the values were obtained:
[1] = MRT(0 to infinity) in Sprague-Dawley rat at 25 mg/kg, po measured up to 48 hrs by LC-MS/MS analysis; assay type: ADME, organism-based; conditions: in vivo
Procedure, shortened: (§1)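 Overnight-fasted male SD rats (250−270 g, n = 3/group), single oral 25 mg/kg in 5% CMC-Na (reference sodium salt in phosphate buffer); plasma at 0.25–48 h (12 timepoints), stored −40 °C; LC−MS/MS with internal-standard calibration 3–3000 ng/mL; parameters fitted by model.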

[2] = Toxicity in BALB/c mouse xenografted with human HCT116 cells assessed as change in body weight at 60 to 90 mg/kg, po administered twice daily for 4 weeks and measured every 3 days; assay type: organism-based, HCT-116; conditions: in vivo, 672 h, dose 60-90 mg/kg
Procedure, shortened: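 Male 5-week BALB/c nude mice (16−18 g), 0.2 mL of 5 × 10⁷ cells/mL HCT-116 injected into right armpit; at ~100 mm³ randomized, 5/group; intragastric 60 or 90 mg/kg twice daily for 4 weeks; tumor volume and body weight every 3 days; after sacrifice heart, liver, spleen, lung, kidney HE-stained.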

[3] = Clearance in Sprague-Dawley rat at 25 mg/kg, po measured up to 48 hrs by LC-MS/MS analysis; assay type: ADME, organism-based; conditions: in vivo
Procedure, shortened: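 Overnight-fasted male SD rats (about 250−270 g), three per group, single oral 25 mg/kg; test compound suspended in 5% CMC-Na, control as sodium salt in phosphate buffer. Blood sampled 0.25–48 h, plasma by centrifugation, stored −40 °C, quantified by LC−MS/MS against plasma standard curve (3–3000 ng/mL) with internal standard; model-fitted PK parameters.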

HCT-116 [4] = test: Effect on Wnt/beta-Catenin signaling in human HCT116 cells assessed as reduction in c-Myc mRNA level at 20 uM after 24 hrs by RT-qPCR analysis; assay type: functional, cell-based
Procedure, shortened: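 HCT-116 cells treated 24 h; total RNA by TRIZOL, one-step RT-qPCR: 55 °C 10 min, 95 °C 1 min, then 39 cycles of 95 °C 10 s and 60 °C 30 s, with melting-curve and no-template controls. β-Actin as internal standard; relative expression by 2^−ΔΔCt, mean ± SD (n = 3).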

[5] = molecular target: T1, Ephrin type-A receptor 1 (Homo sapiens) (UniProt P21709); test: Inhibition of EPHA1 (unknown origin) assessed as residual activity at 1 uM relative to control
T1 sequence (whole entry): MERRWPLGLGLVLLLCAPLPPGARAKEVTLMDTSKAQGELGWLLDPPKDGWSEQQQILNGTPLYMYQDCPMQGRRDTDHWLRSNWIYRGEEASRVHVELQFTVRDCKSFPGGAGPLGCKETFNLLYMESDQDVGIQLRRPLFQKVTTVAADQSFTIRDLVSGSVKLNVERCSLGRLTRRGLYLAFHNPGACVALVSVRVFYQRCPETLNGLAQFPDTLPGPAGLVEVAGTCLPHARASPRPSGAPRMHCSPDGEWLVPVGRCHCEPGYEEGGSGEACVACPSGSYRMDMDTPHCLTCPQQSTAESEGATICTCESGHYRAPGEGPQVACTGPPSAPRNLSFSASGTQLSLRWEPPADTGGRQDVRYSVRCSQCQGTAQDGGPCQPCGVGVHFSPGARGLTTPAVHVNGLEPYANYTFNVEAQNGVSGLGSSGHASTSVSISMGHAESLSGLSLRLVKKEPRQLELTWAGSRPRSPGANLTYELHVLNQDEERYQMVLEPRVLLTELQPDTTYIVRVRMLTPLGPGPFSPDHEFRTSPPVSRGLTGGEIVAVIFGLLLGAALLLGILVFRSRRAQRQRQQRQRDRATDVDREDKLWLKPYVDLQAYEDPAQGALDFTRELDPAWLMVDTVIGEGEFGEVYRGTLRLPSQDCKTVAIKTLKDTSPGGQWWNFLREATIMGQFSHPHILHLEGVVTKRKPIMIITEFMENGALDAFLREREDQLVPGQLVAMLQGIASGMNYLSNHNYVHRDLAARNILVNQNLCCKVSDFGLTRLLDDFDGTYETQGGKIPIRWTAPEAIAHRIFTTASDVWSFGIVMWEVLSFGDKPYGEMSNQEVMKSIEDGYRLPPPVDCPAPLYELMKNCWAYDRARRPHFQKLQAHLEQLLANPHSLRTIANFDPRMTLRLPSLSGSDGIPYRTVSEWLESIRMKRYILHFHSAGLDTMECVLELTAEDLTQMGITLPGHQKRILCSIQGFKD
Procedure, shortened: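 Single-concentration screen at 1 μmol/L against a panel of 208 kinases, run as a commercial service; activity expressed relative to control.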

[6] = molecular target: T2, Aldehyde dehydrogenase 1A1 (Homo sapiens) (UniProt P00352); test: Inhibition of ALDH1A1 in human HCT116 cells at 20 uM after 24 hrs by aldefluor staining based fluorescence analysis; assay type: cell-based; conditions: HCT-116
T2 sequence (whole entry): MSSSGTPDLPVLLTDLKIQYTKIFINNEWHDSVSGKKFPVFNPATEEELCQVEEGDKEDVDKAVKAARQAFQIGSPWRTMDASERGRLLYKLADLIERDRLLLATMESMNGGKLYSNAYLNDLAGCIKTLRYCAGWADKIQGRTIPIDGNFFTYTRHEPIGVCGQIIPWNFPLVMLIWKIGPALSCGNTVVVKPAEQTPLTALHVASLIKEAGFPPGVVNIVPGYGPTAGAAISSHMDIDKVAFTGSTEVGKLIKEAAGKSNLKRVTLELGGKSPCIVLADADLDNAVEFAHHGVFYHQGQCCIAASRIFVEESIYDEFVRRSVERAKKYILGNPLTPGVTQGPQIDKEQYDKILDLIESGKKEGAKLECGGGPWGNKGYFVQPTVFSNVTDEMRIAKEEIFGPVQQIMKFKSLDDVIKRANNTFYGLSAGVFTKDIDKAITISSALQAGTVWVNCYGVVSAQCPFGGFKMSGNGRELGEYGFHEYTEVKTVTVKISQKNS
Procedure, shortened: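 HCT-116 cells, 2 × 10⁵/well, grown overnight at 37 °C, 5% CO₂, then treated 24 h (vehicle DMSO). Aldefluor staining read in FITC channel by FACS for proportion of ALDH⁺ cells; DEAB-pretreated cells set baseline fluorescence.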

HCT-116 [7] = test: Induction of apoptosis in human HCT116 cells assessed as late apoptotic cells at 5 uM after 24 hrs by annexin V-FITC/propidium iodide staining based flow cytometry (reference value: 5.1%); assay type: functional
HCT-116 [8] = test: Induction of apoptosis in human HCT116 cells assessed as upregulation of cleaved caspase 9 level at 20 uM incubated for 24 hrs by Western blot analysis; assay type: functional, cell-based
Procedure, shortened: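 HCT-116 cells at 2 × 10⁵ cells/mL in DMEM/10% FBS, grown 12 h at 37 °C, then treated 24 h (vehicle DMSO). Lysates quantified by BCA, run on 10% SDS-PAGE, PVDF transfer, blocked in 5% milk/TBST, primary antibodies 4 °C overnight, HRP secondary 2 h, chemiluminescent detection; normalized to β-actin, n = 3.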

[9] = Tmax in Sprague-Dawley rat at 25 mg/kg, po measured up to 48 hrs by LC-MS/MS analysis; assay type: ADME, organism-based; conditions: in vivo; procedure, shortened: as §1

- MRT inf [1]: 6.26 h
- CL/F [3]: 10 mL/min/kg
- Activity [5]: 45.2%
- inhibition [6]: 96%
- Tmax [9]: 2.33 h
SMILES: O=C(NCCO)c1ccc2c(c1)nc(Nc1cccc(Cl)c1)c1ccncc12
- Activity [2]: Non-Toxic
- Activity (HCT-116 [4]): Active
- Activity (HCT-116 [7]): 14.3%
- Activity (HCT-116 [8]): Active

— ChEMBL document CHEMBL4808178 (J Med Chem, 2021)
